Reference: ChEMBL document CHEMBL4680257, “Discovery of novel NF-кB inhibitor based on scaffold hopping: 1,4,5,6,7,8-hexahydropyrido[4,3-d]pyrimidine” (Eur J Med Chem, 2020)

Assays:
RAW264.7 [1] = experiment: Antiinflammatory activity against mouse RAW264.7 cells assessed as LPS-induced IL-6 at 30 uM pretreated for 2 hrs followed by LPS stimulation and measured after 22 hrs by ELISA (reference value: 0 %); format: functional; details: time 24 hrs
Procedure, shortened: (§1)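 Mouse RAW264.7 macrophages were pretreated with compound for 2 h, then stimulated with LPS (1.0 µg/mL) for 22 h. Culture medium was centrifuged at 1000 rpm for 10 min, and secreted TNF-α and IL-6 were each quantified by ELISA kit. Inhibition rates are means of three replicates.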

RAW264.7 [2] = experiment: Antiinflammatory activity against mouse RAW264.7 cells assessed as LPS-induced TNF-alpha at 30 uM pretreated for 2 hrs followed by LPS stimulation and measured after 22 hrs by ELISA (reference value: 0 %); format: functional; details: time 24 hrs; procedure, shortened: as §1
HepG2 = experiment: Cytotoxicity against human HepG2 cells assessed as reduction in cell viability incubated for 24 hrs by MTT assay; format: functional, cell-based; details: HepG2, 24 h
Procedure, shortened: (§2)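 Cells kept at 37 °C in 5% CO₂. HepG2 grown in DMEM with 10% serum; HHL-5, LO2 and SMMC-7721 in 1640 medium with 10% serum. Seeded, grown 24 h, then exposed 24 h to 10, 5, 2.5, 1.25, 0.625 and 0.3125 µg/mL. MTT (5 mg/mL) added for 4 h at 37 °C; formazan dissolved in DMSO, OD read at 570 nm. IC50 averaged from three replicates.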

RAW264.7 [3] = experiment: Cytotoxicity against mouse RAW264.7 cells assessed as reduction in cell viability at 5 uM incubated for 24 hrs by MTT assay; format: cell-based; details: raw264.7, 24 h
L02 = experiment: Cytotoxicity against human L02 cells assessed as reduction in cell viability incubated for 24 hrs by MTT assay; format: cell-based; details: L02, 24 h; procedure, shortened: as §2
SMMC-7721 = experiment: Cytotoxicity against human SMMC-7721 cells assessed as reduction in cell viability incubated for 24 hrs by MTT assay; format: functional, cell-based; details: SMMC-7721, 24 h; procedure, shortened: as §2
RAW264.7 [4] = experiment: Antiinflammatory activity against mouse RAW264.7 cells assessed as LPS-induced TNF-alpha at 5 uM pretreated for 2 hrs followed by LPS stimulation and measured after 22 hrs by ELISA (reference value: 0 %); format: functional; details: time 24 hrs
[5] = Cytotoxicity against human HHL-5 cells assessed as reduction in cell viability incubated for 24 hrs by MTT assay; format: cell-based; details: HHL-5, 24 h; procedure, shortened: as §2
RAW264.7 [6] = experiment: Antiinflammatory activity against mouse RAW264.7 cells assessed as LPS-induced IL-6 at 5 uM pretreated for 2 hrs followed by LPS stimulation and measured after 22 hrs by ELISA relative to control (reference value: 0 %); format: functional; details: time 24 hrs

Compound `S=C(S)N1CCCC1` [PYRROLIDINE DITHIOCARBAMATE] has an inhibition at 30 µM (RAW264.7 [1]) of 56.9% and an inhibition at 30 µM (RAW264.7 [2]) of 66.5%.

In the case of `Cl.NC1=NC(c2cccc(F)c2)C2=C(N1)/C(=C/c1cccc(F)c1)CN(S(=O)(=O)c1ccccc1)C2` (stereo unspecified), the IC50 (HepG2) is reported as 3.7 µM, the Activity (RAW264.7 [3]) is reported as “Non-Toxic” and the IC50 (L02) is reported as 37.8 µM. It also gave an IC50 (SMMC-7721) of 12.8 µM, an inhibition at 5 µM (RAW264.7 [4]) of 54% and an IC50 [5] of 11.3 µM. The inhibition at 5 µM (RAW264.7 [6]) was 56.3%.

For `CC(=O)Nc1ccc(S(=O)(=O)N2CC3=C(NC(N)=NC3c3ccccc3F)/C(=C/c3ccccc3F)C2)cc1.Cl` (stereo unspecified), the IC50 (HepG2) was 11.8 µM, the Activity (RAW264.7 [3]) was “Non-Toxic” and the IC50 (L02) was 11.2 µM. For the same compound, the IC50 (SMMC-7721) was 8.6 µM, the inhibition at 5 µM (RAW264.7 [4]) was 67.6% and the IC50 [5] was 22.1 µM. For the same compound, the inhibition at 5 µM (RAW264.7 [6]) was 61.6%.

In the case of `Cl.N#Cc1ccc(S(=O)(=O)N2CC3=C(NC(N)=NC3c3ccc(F)cc3)/C(=C/c3ccc(F)cc3)C2)cc1` (stereo unspecified), the IC50 (HepG2) is reported as 11.7 µM, the Activity (RAW264.7 [3]) is reported as “Non-Toxic” and the IC50 (L02) is reported as 18.6 µM. For the same compound, the IC50 (SMMC-7721) was 42.7 µM, the inhibition at 5 µM (RAW264.7 [4]) was 45.9% and the IC50 [5] was 26.7 µM. For the same compound, the inhibition at 5 µM (RAW264.7 [6]) was 51.1%.

For `CC(=O)Nc1ccc(S(=O)(=O)N2CC3=C(NC(N)=NC3c3ccc(F)cc3)/C(=C/c3ccc(F)cc3)C2)cc1.Cl` (stereo unspecified), the IC50 (HepG2) was 7.4 µM, the Activity (RAW264.7 [3]) was “Non-Toxic” and the IC50 (L02) was 20.3 µM. The IC50 (SMMC-7721) was 6.2 µM, the inhibition at 5 µM (RAW264.7 [4]) was 40.1% and the IC50 [5] was 32.2 µM. For the same compound, the inhibition at 5 µM (RAW264.7 [6]) was 54.2%.

With `Cl.NC1=NC(c2ccc(F)cc2)C2=C(N1)/C(=C/c1ccc(F)cc1)CN(S(=O)(=O)c1ccc(Cl)cc1)C2` (stereo unspecified) the IC50 (HepG2) was 7.6 µM, the Activity (RAW264.7 [3]) was “Non-Toxic” and the IC50 (L02) was 16.7 µM. It also gave an IC50 (SMMC-7721) of 12 µM, an inhibition at 5 µM (RAW264.7 [4]) of 48.4% and an IC50 [5] of 27.1 µM. The inhibition at 5 µM (RAW264.7 [6]) was 54.8%.

For `Cl.NC1=NC(c2cccc(F)c2)C2=C(N1)/C(=C/c1cccc(F)c1)CN(S(=O)(=O)c1ccc([N+](=O)[O-])cc1)C2` (stereo unspecified), the IC50 (HepG2) was 30.6 µM, the Activity (RAW264.7 [3]) was “Non-Toxic” and the IC50 (L02) was 42.4 µM. It also gave an IC50 (SMMC-7721) of 12.3 µM, an inhibition at 5 µM (RAW264.7 [4]) of 58.8% and an IC50 [5] of 30.5 µM. For the same compound, the inhibition at 5 µM (RAW264.7 [6]) was 78.5%.

In the case of `Cl.NC1=NC(c2ccc(F)cc2)C2=C(N1)/C(=C/c1ccc(F)cc1)CN(S(=O)(=O)c1ccc(F)cc1)C2` (stereo unspecified), the IC50 (HepG2) is reported as 4.1 µM, the Activity (RAW264.7 [3]) is reported as “Non-Toxic” and the IC50 (L02) is reported as 13.3 µM. For the same compound, the IC50 (SMMC-7721) was 17.1 µM, the inhibition at 5 µM (RAW264.7 [4]) was 72.3% and the IC50 [5] was 11.1 µM. For the same compound, the inhibition at 5 µM (RAW264.7 [6]) was 71.4%.

In the case of `Cl.NC1=NC(c2cccc(F)c2)C2=C(N1)/C(=C/c1cccc(F)c1)CN(S(=O)(=O)c1ccc(Cl)cc1)C2` (stereo unspecified), the IC50 (HepG2) is reported as 15 µM, the Activity (RAW264.7 [3]) is reported as “Non-Toxic” and the IC50 (L02) is reported as 15.1 µM. For the same compound, the IC50 (SMMC-7721) was 5.5 µM, the inhibition at 5 µM (RAW264.7 [4]) was 57.7% and the IC50 [5] was 12 µM. It also gave an inhibition at 5 µM (RAW264.7 [6]) of 75.9%.

For `Cl.NC1=NC(c2ccc(F)cc2)C2=C(N1)/C(=C/c1ccc(F)cc1)CN(S(=O)(=O)c1ccc(Br)cc1)C2` (stereo unspecified), the IC50 (HepG2) was 5.6 µM, the Activity (RAW264.7 [3]) was “Non-Toxic” and the IC50 (L02) was 18.3 µM. For the same compound, the IC50 (SMMC-7721) was 12.2 µM, the inhibition at 5 µM (RAW264.7 [4]) was 58.1% and the IC50 [5] was 18.3 µM. For the same compound, the inhibition at 5 µM (RAW264.7 [6]) was 64.3%.

In the case of `Cl.N#Cc1ccc(S(=O)(=O)N2CC3=C(NC(N)=NC3c3cccc(F)c3)/C(=C/c3cccc(F)c3)C2)cc1` (stereo unspecified), the IC50 (HepG2) is reported as 3.5 µM, the Activity (RAW264.7 [3]) is reported as “Non-Toxic” and the IC50 (L02) is reported as 17.2 µM. The IC50 (SMMC-7721) was 4.2 µM, the inhibition at 5 µM (RAW264.7 [4]) was 74.5% and the IC50 [5] was 18.9 µM. It also gave an inhibition at 5 µM (RAW264.7 [6]) of 73%.

With `Cl.NC1=NC(c2ccccc2F)C2=C(N1)/C(=C/c1ccccc1F)CN(S(=O)(=O)c1ccc(Cl)cc1)C2` (stereo unspecified) the IC50 (HepG2) was 12.2 µM, the Activity (RAW264.7 [3]) was “Non-Toxic” and the IC50 (L02) was 11.5 µM. The IC50 (SMMC-7721) was 4.9 µM, the inhibition at 5 µM (RAW264.7 [4]) was 83% and the IC50 [5] was 9.1 µM. It also gave an inhibition at 5 µM (RAW264.7 [6]) of 81.5%.

For `Cl.NC1=NC(c2ccc(F)cc2)C2=C(N1)/C(=C/c1ccc(F)cc1)CN(S(=O)(=O)c1ccc([N+](=O)[O-])cc1)C2` (stereo unspecified), the IC50 (HepG2) was 9.4 µM, the Activity (RAW264.7 [3]) was “Non-Toxic” and the IC50 (L02) was 12.5 µM. It also gave an IC50 (SMMC-7721) of 19.1 µM, an inhibition at 5 µM (RAW264.7 [4]) of 65.9% and an IC50 [5] of 10.3 µM. For the same compound, the inhibition at 5 µM (RAW264.7 [6]) was 66.8%.

With `Cl.NC1=NC(c2ccc(F)cc2)C2=C(N1)/C(=C/c1ccc(F)cc1)CN(S(=O)(=O)c1ccc(C(F)(F)F)cc1)C2` (stereo unspecified) the IC50 (HepG2) was 3.3 µM, the Activity (RAW264.7 [3]) was “Non-Toxic” and the IC50 (L02) was 15.4 µM. The IC50 (SMMC-7721) was 3.8 µM, the inhibition at 5 µM (RAW264.7 [4]) was 87.5% and the IC50 [5] was 24.4 µM. The inhibition at 5 µM (RAW264.7 [6]) was 81.7%.

With `Cl.NC1=NC(c2ccc(F)cc2)C2=C(N1)/C(=C/c1ccc(F)cc1)CN(S(=O)(=O)c1ccccc1)C2` (stereo unspecified) the IC50 (HepG2) was 9.5 µM, the Activity (RAW264.7 [3]) was “Non-Toxic” and the IC50 (L02) was 9.9 µM. For the same compound, the IC50 (SMMC-7721) was 8 µM, the inhibition at 5 µM (RAW264.7 [4]) was 33.5% and the IC50 [5] was 11.5 µM. It also gave an inhibition at 5 µM (RAW264.7 [6]) of 39.8%.

For `Cl.NC1=NC(c2ccccc2F)C2=C(N1)/C(=C/c1ccccc1F)CN(S(=O)(=O)c1ccc(C(F)(F)F)cc1)C2` (stereo unspecified), the IC50 (HepG2) was 3.9 µM, the Activity (RAW264.7 [3]) was “Non-Toxic” and the IC50 (L02) was 22 µM. The IC50 (SMMC-7721) was 3.5 µM, the inhibition at 5 µM (RAW264.7 [4]) was 84.4% and the IC50 [5] was 20.8 µM. The inhibition at 5 µM (RAW264.7 [6]) was 82.3%.

In the case of `Cl.NC1=NC(c2ccccc2F)C2=C(N1)/C(=C/c1ccccc1F)CN(S(=O)(=O)c1ccccc1)C2` (stereo unspecified), the IC50 (HepG2) is reported as 9.9 µM, the Activity (RAW264.7 [3]) is reported as “Non-Toxic” and the IC50 (L02) is reported as 11.2 µM. For the same compound, the IC50 (SMMC-7721) was 8.5 µM, the inhibition at 5 µM (RAW264.7 [4]) was 46.9% and the IC50 [5] was 9.9 µM. It also gave an inhibition at 5 µM (RAW264.7 [6]) of 40.5%.

With `CC(=O)Nc1ccc(S(=O)(=O)N2CC3=C(NC(N)=NC3c3cccc(F)c3)/C(=C/c3cccc(F)c3)C2)cc1.Cl` (stereo unspecified) the IC50 (HepG2) was 22.9 µM, the Activity (RAW264.7 [3]) was “Non-Toxic” and the IC50 (L02) was 15 µM. The IC50 (SMMC-7721) was 6.5 µM, the inhibition at 5 µM (RAW264.7 [4]) was 69.9% and the IC50 [5] was 10.7 µM. It also gave an inhibition at 5 µM (RAW264.7 [6]) of 57.5%.
